The structures appear in SMILES notation. Converted amounts (≈) assume the structure as drawn. The source made the active and inactive calls. No cut-off for these calls is given here. Bounds are passed on as bounds.

In series [1] the test system is HeLa. Kind of series: Antimitotic activity in human HeLa cells assessed as mitotic microtubule organization at 1 to 10 nM after 3 hrs by Hoechst 33342 staining based inverted microscopic analysis. The class given is functional, cell-based. Put shortly: (§1)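 HeLa cells grown in EMEM with 10% FBS, sodium pyruvate and sodium bicarbonate; treated 3 h with compound (DMSO stock prediluted in medium) or 0.1% DMSO carrier. Fixed in methanol at -20°C for 30 min, blocked in 3% BSA/PBS 1 h, mouse anti-tubulin plus rabbit anti-pericentrin overnight at 4 °C, Alexafluor secondaries, Hoechst 33342 for DNA; epifluorescence imaging with Apotome.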

Series [2] relates to HeLa. Description: Antimitotic activity in human HeLa cells assessed as effect on spindle length at 1 to 10 nM after 3 hrs by Hoechst 33342 staining based inverted microscopic analysis. Type of series: functional, cell-based. The method in brief: as §1
Series [3] relates to HeLa. Kind of series: Growth inhibition of human HeLa cells after 48 hrs by MTT assay. The class given is functional. Put shortly: (§2)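 Cells seeded at 4 × 10^3 per well, grown 24 h, then treated 48 h at 0.004–100 µM from 100 or 25 mM DMSO stocks. Controls were 0.1% DMSO and phenyl arsine oxide. MTT (5 mg/mL) added for 2 h, formazan dissolved in DMSO, A490 read. […] HeLa/MCF-7 in DMEM, MES-SA lines in RPMI-1640, all with 10% FBS.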
(Formazan colour is commonly taken as a measure of viable cells.)

Another series has as its system SK-MEL-28. Kind of series: Growth inhibition of human SK-MEL-28 cells after 48 hrs by MTT assay. Type of series: functional. As to conditions: SK-MEL-28, 48 h.
In series [4] the test system is HeLa. Kind of series: Antimitotic activity in human HeLa cells assessed as disruption of interphase microtubule organization at 10 to 100 nM after 3 hrs by Hoechst 33342 staining based inverted microscopic analysis. Type of series: functional, cell-based. The method in brief: as §1
Another series concerns B16-F10. Description: Growth inhibition of mouse B16F10 cells after 48 hrs by MTT assay. Type of series: functional. The conditions noted are these: B16-F10, 48 h.
The test system of series [5] is HeLa. Kind of series: Cell cycle arrest in human HeLa cells assessed as accumulation at G2/M phase at 1 uM after 32 hrs using Vybrant Orange staining by flow cytometry relative to control. The class given is functional, cell-based. Put shortly:
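HeLa cells at 70–80% confluence were seeded at 2 × 10^5 per well in DMEM/10% FBS with penicillin G and streptomycin, left to adhere overnight, then treated at 1 µM for 32 h (0.1% DMSO control). Washed, trypsinized, stained 30 min at 37 °C with 10 µM Vybrant Orange in medium, then analysed by flow cytometry for DNA content.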
(Flow cytometry measures light scatter and fluorescence of single cells or particles in a stream.)

Series [6] in a line: Aqueous solubility of the compound by spectrophotometric analysis. The class given is physicochemical. Put shortly: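 Compound dispersed in ultrapure water at >0.5 mg/mL; supernatant centrifuged repeatedly until no pellet remained, then diluted 1:2 (solution:DMSO). Concentration read from absorbance at peak 335–336 nm against a calibration line made in 1:2 water/DMSO, and corrected for the DMSO dilution.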

Series [7] deals with HeLa. Kind of series: Antimitotic activity in human HeLa cells assessed as disruption of mitotic microtubule organization at 10 to 100 nM after 3 hrs by Hoechst 33342 staining based inverted microscopic analysis. Type of series: functional, cell-based. The method in brief: as §1
Series [8] is described as follows: Inhibition of bovine brain tubulin polymerization preincubated for 15 mins followed by GTP addition measured after 20 mins by turbidimetric analysis. Further details: species or system Bos taurus. The method in brief:
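Bovine brain tubulin at 10 µM (1.0 mg/mL) in 0.8 M monosodium glutamate (pH 6.6 in 2 M stock) was preincubated with varying compound concentrations for 15 min at 30 °C, then cooled to 0 °C. After addition of 0.4 mM GTP, samples were warmed to 30 °C and assembly followed by turbidity at 350 nm.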

Series [9] addresses T1, Tubulin beta (Homo sapiens) (UniProt P68371+Q9H4B7+Q13509+P04350+Q3ZCM7+P07437+Q13885+Q9BVA1+Q9BUF5+A6NNZ2). Kind of series: Inhibition of [3H] radiolabelled colchicine binding to tubulin beta (unknown origin) at 5 uM by DEAE-cellulose filter method. The class given is protein assay.
For the next series, the system named is MCF7. Description: Growth inhibition of human MCF7 cells after 48 hrs by MTT assay. The class given is functional. As to conditions: MCF7, 48 h. The method in brief:
as §2

The next series relates to UMSCC22B. Kind of series: Growth inhibition of human UM-SCC-22B cells after 48 hrs by MTT assay. The class given is functional.
Series [10] in a line: Growth inhibition of human UM-SCC-22A cells after 48 hrs by MTT assay. Type of series: functional.
Series [11] in a line: Growth inhibition of human U373 cells after 48 hrs by MTT assay. Type of series: functional, U-373MG ATCC. As to conditions: U373 MG.
A short description of series [12]: Growth inhibition of human UM-SCC-10B cells after 48 hrs by MTT assay. The class given is functional.
A short description of series [13]: Growth inhibition of human MES-SA cells after 48 hrs by MTT assay. Type of series: functional. The method in brief: as §2
Series [14] relates to HeLa. Kind of series: Antimitotic activity in human HeLa cells assessed as interphase microtubule organization at 1 to 10 nM after 3 hrs by Hoechst 33342 staining based inverted microscopic analysis. Type of series: functional, cell-based. Put shortly:
as §1

Series [15] can be described thus: Growth inhibition of human UM-SCC-10A cells after 48 hrs by MTT assay. Type of series: functional. As to conditions: UMSCC-10A.
Series [16] in a line: Growth inhibition of human Hs683 cells after 48 hrs by MTT assay. The class given is functional. The conditions noted are these: Hs 683, 48 h.
For a further series, the system named is A549. Kind of series: Growth inhibition of human A549 cells after 48 hrs by MTT assay. Type of series: functional. The conditions noted are these: A549, 48 h.
Series [17] in a line: Growth inhibition of human doxorubicin-resistant MES-SA/Dx5 cells after 48 hrs by MTT assay. The class given is functional. As to conditions: MES-SA/Dx5, 48 h. The method in brief: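 Cells seeded at 4 × 10^3 per well, grown 24 h, then treated 48 h at 0.004–100 µM from 100 or 25 mM DMSO stocks. Controls were 0.1% DMSO and phenyl arsine oxide. MTT (5 mg/mL) added for 2 h, formazan dissolved in DMSO, A490 read.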

Series [18] concerns the target T1, Tubulin beta (Homo sapiens). Kind of series: Inhibition of [3H] radiolabelled colchicine binding to tubulin beta (unknown origin) at 1 uM by DEAE-cellulose filter method. Type of series: protein assay.

As a reminder, the GI50 is the concentration at which growth is held to half of that of the control. Lower therefore signals greater sensitivity of the cells. Broadly, the solubility is the concentration that dissolves in the medium under given conditions. Higher therefore signals much dissolved substance. By IC50 is commonly meant the concentration that inhibits the measured activity by half. Read a high IC50 as weaker potency in that assay. What is called inhibition is how much of the control response was suppressed. Read a high inhibition as strong suppression. Take `O=C(c1ccccc1)c1[nH]c2[nH]cnc(=O)c2c1-c1cc(Br)cc(Br)c1`: the result in the series with HeLa [1], in the series with HeLa [2] and with HeLa [14] was inactive. Further, the GI50 in the series on HeLa [3] was found to be 95 nM; with SK-MEL-28, 20 nM; in the series with B16-F10 it was 50 nM; in the series on MCF7, 95 nM; in the series with UMSCC22B, 20 nM; in series [10], 110 nM. In addition, the concentration for 50% growth inhibition (GI50) was 30 nM in series [11]; 100 nM in series [12]; 81 nM in series [13]; 90 nM in [15]; 20 nM in series [16]; 30 nM in the series on A549. In [17], the GI50 worked out at 394 nM. Moreover, the outcome in the series on HeLa [4], in the series on HeLa [5] and in the series with HeLa [7] was Active. The same compound displayed a solubility in series [6] of 40 µM (≈ 18.9 µg/mL). This compound also yielded a concentration for half-maximal inhibition (IC50) in series [8] of 1600 nM. Moreover, the inhibition in series [9] was 71%.
With `O=C(c1ccccc1)c1[nH]c2[nH]cnc(=O)c2c1-c1ccccc1`, the outcome in the series with HeLa [1], in the series on HeLa [2] and in the series on HeLa [14] was inactive. For the same compound, the GI50 is 35 nM with HeLa [3]; less than 10 nM with SK-MEL-28; 20 nM in the series with B16-F10; 40 nM in the series on MCF7; less than 10 nM in series [11]; 30 nM in series [13]. For the same compound, the GI50 in series [16] was 10 nM; in the series on A549, 10 nM; in series [17], 70 nM. Moreover, the result in the series with HeLa [4] and in the series with HeLa [7] was Active. The compound also registered a solubility in series [6] of 10 µM (≈ 3.15 µg/mL). For the same compound, in series [8], half-maximal inhibition (IC50) required 1200 nM. For the same compound, the inhibition in series [9] was found to be 88%; in series [18], 58%.

Values taken from ChEMBL document CHEMBL2417486, “Exploring natural product chemistry and biology with multicomponent reactions. 5. Discovery of a novel tubulin-targeting scaffold derived from the rigidin family of marine alkaloids” (J Med Chem, 2013).
